In ChEMBL document CHEMBL1126198, “A new class of high affinity ligands for the neurokinin A NK2 receptor: psi (CH2NR) reduced peptide bond analogues of neurokinin A4-10” (J Med Chem, 1992):
Starred links: 1 amine or outer side, 2 acyl side, 3 side chain; linkers in the order of their positions; H or OH if unused. Non-standard residues stand in square brackets, D forms with d. Residues, ends and D or L forms follow the SMILES beside them. *: point of attachment. X3 = N[C@@H](CC(=O)O)C(=O)N[C@@H](CO)CN([C@@H](Cc1ccccc1)C(=O)[*:2])[*:1]; Leuψ(CH2NH)PheNH2 = CC(C)C[C@@H](CN[C@@H](Cc1ccccc1)C(N)=O)N*; X9 = CC(C)CC(=O)N(C[C@H](CC(C)C)N*)[C@@H](CC(C)C)C(N)=O; X7 = CCCN(C[C@H](CC(C)C)N*)[C@@H](Cc1ccccc1)C(N)=O; X4 = CC(C)C[C@H](NC(=O)[C@H](CC(C)C)NCCN*)C(N)=O; X2 = CCN(C[C@H](CC(C)C)N*)[C@@H](CC(C)C)C(N)=O; X8 = CC(C)C[C@@H](CN(C)[C@@H](CC(C)C)C(N)=O)N*; X6 = CC(C)C[C@H](NC[C@H](Cc1ccccc1)N*)C(N)=O; X1 = CC(C)C[C@@H](CN[C@@H](CC(C)C)C(N)=O)N*; X5 = O=C(O)CCCN([C@@H](CO)C(=O)[*:2])[*:1]; βAla = NCCC(=O)O

Each compound was assayed against T1, Substance-K receptor (Mesocricetus auratus, UniProt P51144) (assay: Competitive inhibition of [125I]NKA binding to hamster urinary bladder Tachykinin receptor 2). Details: not given.
T1 sequence (P51144 whole entry): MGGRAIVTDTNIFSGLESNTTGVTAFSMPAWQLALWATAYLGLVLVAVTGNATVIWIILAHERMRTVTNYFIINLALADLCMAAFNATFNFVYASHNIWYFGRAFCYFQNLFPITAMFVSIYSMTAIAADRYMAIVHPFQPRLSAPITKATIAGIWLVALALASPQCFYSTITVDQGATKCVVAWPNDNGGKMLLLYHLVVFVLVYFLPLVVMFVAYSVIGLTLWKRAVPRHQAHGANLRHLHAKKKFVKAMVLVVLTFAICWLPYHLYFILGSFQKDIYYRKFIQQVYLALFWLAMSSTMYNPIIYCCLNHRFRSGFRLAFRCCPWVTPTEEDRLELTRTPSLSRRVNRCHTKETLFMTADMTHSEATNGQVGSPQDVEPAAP
Assay type: single protein
With `CSCC[C@H](NC(=O)[C@H](CC(C)C)NC(=O)CNC(=O)[C@@H](NC(=O)[C@H](Cc1ccccc1)NC(=O)[C@H](CO)NC(=O)[C@@H](N)CC(=O)O)C(C)C)C(N)=O` the IC50 was 6 nM.
For `CC(C)C[C@H](NC(=O)[C@H](CC(C)C)NC(=O)CNC(=O)[C@@H](NC[C@H](Cc1ccccc1)NC(=O)[C@H](CO)NC(=O)[C@@H](N)CC(=O)O)C(C)C)C(N)=O`, the IC50 was greater than 10000 nM.
Compound `CC(C)C[C@H](NC(=O)[C@H](CC(C)C)NC(=O)CNC[C@@H](NC(=O)[C@H](Cc1ccccc1)NC(=O)[C@H](CO)NC(=O)[C@@H](N)CC(=O)O)C(C)C)C(N)=O` has an IC50 of 5660 nM.
With `CC(C)C[C@H](NC(=O)[C@H](CC(C)C)NC(=O)CNC(=O)[C@@H](NC(=O)[C@H](Cc1ccccc1)NC(=O)[C@H](CO)NC(=O)[C@@H](N)CC(=O)O)C(C)C)C(N)=O` the IC50 was 136 nM.
`CC(C)C[C@H](NC(=O)[C@H](CC(C)C)NCCNC(=O)[C@@H](NC(=O)[C@H](Cc1ccccc1)NC(=O)[C@H](CO)NC(=O)[C@@H](N)CC(=O)O)C(C)C)C(N)=O` (H-DSFV-X4) was tested, and the IC50 was greater than 10000 nM.
In the case of `CC(C)C[C@@H](CN[C@@H](CC(C)C)C(N)=O)NC(=O)CNC(=O)[C@@H](NC(=O)[C@H](Cc1ccccc1)NC(=O)[C@H](CO)NC(=O)[C@@H](N)CC(=O)O)C(C)C` (H-DSFVG-X1), the IC50 is reported as 115 nM.
`CCN(C[C@H](CC(C)C)NC(=O)CNC(=O)[C@@H](NC(=O)[C@H](Cc1ccccc1)NC(=O)[C@H](CO)NC(=O)[C@@H](N)CC(=O)O)C(C)C)[C@@H](CC(C)C)C(N)=O` (H-DSFVG-X2) gave an IC50 of 277 nM.
In the case of `CC(C)C[C@H](NC[C@H](Cc1ccccc1)NC(=O)CNC(=O)[C@@H](NC(=O)[C@H](Cc1ccccc1)NC(=O)[C@H](CO)NC(=O)[C@@H](N)CC(=O)O)C(C)C)C(N)=O` (H-DSFVG-X6), the IC50 is reported as greater than 10000 nM.
Work on `CC(C)C[C@@H](CN(C)[C@@H](CC(C)C)C(N)=O)NC(=O)CNC(=O)[C@@H](NC(=O)[C@H](Cc1ccccc1)NC(=O)[C@H](CO)NC(=O)[C@@H](N)CC(=O)O)C(C)C` (H-DSFVG-X8) yielded an IC50 of 193 nM.
In the case of `CC(C)CC(=O)N(C[C@H](CC(C)C)NC(=O)CNC(=O)[C@@H](NC(=O)[C@H](Cc1ccccc1)NC(=O)[C@H](CO)NC(=O)[C@@H](N)CC(=O)O)C(C)C)[C@@H](CC(C)C)C(N)=O` (H-DSFVG-X9), the IC50 is reported as 162 nM.
For `CC(C)C[C@@H](CN[C@@H](Cc1ccccc1)C(N)=O)NC(=O)CNC(=O)[C@@H](NC(=O)[C@H](Cc1ccccc1)NC(=O)[C@H](CO)NC(=O)[C@@H](N)CC(=O)O)C(C)C` (H-DSFVG-{Leuψ(CH2NH)PheNH2}), the IC50 was 9 nM.
With `CC(C)C[C@@H](CN[C@@H](CC(C)C)C(N)=O)NC(=O)CCNC(=O)[C@@H](NC(=O)[C@H](Cc1ccccc1)NC(=O)[C@H](CO)NC(=O)[C@@H](N)CC(=O)O)C(C)C` (H-DSFV[βAla]-X1) the IC50 was 108 nM.
Work on `CCCN(C[C@H](CC(C)C)NC(=O)CCNC(=O)[C@@H](NC(=O)[C@H](Cc1ccccc1)NC(=O)[C@H](CO)NC(=O)[C@@H](N)CC(=O)O)C(C)C)[C@@H](Cc1ccccc1)C(N)=O` (H-DSFV[βAla]-X7) yielded an IC50 of 1 nM.
`CC(C)C[C@@H](CN[C@@H](Cc1ccccc1)C(N)=O)NC(=O)CCNC(=O)[C@@H](NC(=O)[C@H](Cc1ccccc1)NC(=O)[C@H](CO)NC(=O)[C@@H](N)CC(=O)O)C(C)C` (H-DSFV[βAla]-{Leuψ(CH2NH)PheNH2}) showed an IC50 of 10 nM.
For `CC(C)C[C@H](NC(=O)[C@H](CC(C)C)NC(=O)CNC(=O)[C@@H](NC(=O)[C@H](Cc1ccccc1)NC[C@H](CO)NC(=O)[C@@H](N)CC(=O)O)C(C)C)C(N)=O` (H-[X3]VGLL-NH2), the IC50 was greater than 10000 nM.
With `CC(C)C[C@H](NC(=O)[C@H](CC(C)C)NC(=O)CNC(=O)[C@@H](NC(=O)[C@H](Cc1ccccc1)NC(=O)[C@H](CO)NCCCC(=O)O)C(C)C)C(N)=O` (H-[X5]FVGLL-NH2) the IC50 was 1650 nM.
In the case of `CSCC[C@H](NC(=O)[C@H](CC(C)C)NC(=O)CNC(=O)[C@@H](NC(=O)[C@H](Cc1ccccc1)NC(=O)[C@H](CO)NC(=O)[C@H](CC(=O)O)NC(=O)[C@@H](NC(=O)[C@H](CCCCN)NC(=O)[C@@H](N)Cc1cnc[nH]1)[C@@H](C)O)C(C)C)C(N)=O` [NEUROKININ A], the IC50 is reported as 1 nM.
`CSCC[C@H](NC(=O)[C@H](CC(C)C)NC(=O)CNC(=O)[C@H](Cc1ccccc1)NC(=O)[C@H](Cc1ccccc1)NC(=O)[C@H](CCC(N)=O)NC(=O)[C@H](CCC(N)=O)NC(=O)[C@@H]1CCCN1C(=O)[C@H](CCCCN)NC(=O)[C@@H]1CCCN1C(=O)[C@@H](N)CCCN=C(N)N)C(N)=O` [SUBSTANCE P] was tested, and the IC50 was 148 nM.

The compounds below were run on Cricetinae gen. sp. (assay: Compound was evaluated for the competitive antagonism of NKA-stimulated PI (phosphatidylinositol) turnover in hamster urinary bladder tissue using [3H]inositol as radioligand). Details: read-out: pA2 (converted).
Assay type: functional
Summary of the method: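 Chopped hamster bladder labeled 1 h at 37 °C with [3H]myo-inositol. Assay run at room temperature in Krebs-HEPES (20 mM). Total inositol phosphates isolated on ion-exchange columns eluted sequentially, starting with water. PI turnover ratio = inositol phosphates cpm / organic extraction phase cpm. Basal level taken without NKA; maximum stimulation with 1 μM NKA. Mean ± SEM of separate experiments.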
Compound `CC(C)C[C@@H](CN[C@@H](CC(C)C)C(N)=O)NC(=O)CNC(=O)[C@@H](NC(=O)[C@H](Cc1ccccc1)NC(=O)[C@H](CO)NC(=O)[C@@H](N)CC(=O)O)C(C)C` (H-DSFVG-X1) has a Kb of 200 nM.
